Source: paper PMC6712212 (Drug Design, Development and Therapy, 2019)

Tested on: NSCLC-H292 cells
Assay: Flow cytometry cell cycle analysis
Assay type: cell-based, human
Outline: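 Cells were grown in six-well plates and treated 48 hrs, then harvested and centrifuged 5 mins. They were resuspended in precooled PBS, centrifuged again, and fixed in 70% ethanol overnight at 4°C. After a PBS rinse, cells were stained with propidium iodide. Red fluorescence of 1×10^5 cells was measured by flow cytometry with 488 nm excitation.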

## O[C@@H](CS)[C@@H](O)CS [DTT]
  Cell cycle effect (in words): cells were blocked in G0/G1phase
